Where two headings read alike, the source gives them in different places.
Key:
[1] = Plasma pharmacokinetics in the doravirine/islatravir drug interaction study; format: in vivo, human
Summary of the method: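 Healthy adults were randomized and blinded. They took oral doravirine 100 mg or placebo QD for 5 days, then islatravir 2.25 mg QD for 14 days, then both for 5 days, with no washout and ≥10 h fasting before dosing on PK days. K2EDTA plasma went to validated LC-MS/MS (islatravir LLOQ 0.10 ng/mL). AUC0–24h used linear-up/log-down; GMRs came from a ln-scale mixed-effects model.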

Safety and tolerability = format: in vivo, human; details: doravirine 100 mg QD, islatravir 2.25 mg QD, alone or in combination; participants without HIV
Summary of the method: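 Safety was assessed throughout the study by adverse-event monitoring, physical examinations, vital signs, electrocardiography and laboratory safety tests. Investigators graded clinical adverse events as mild, moderate or severe in intensity. The analysis set was all participants given at least one dose of active study drug or placebo. Dosing was oral with water at the same time each day.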

[2] = cited from earlier work
[3] = cited from earlier work; remark: listed apart in the source
CYP enzymes = details: cited from earlier work
[4] = cited from earlier work; remark: listed apart in the source
[5] = single oral doses, participants without HIV

Cn1c(Cn2ccc(C(F)(F)F)c(Oc3cc(Cl)cc(C#N)c3)c2=O)n[nH]c1=O [Doravirine]
Doravirine C24h, GMR (90% CI), (doravirine + islatravir)/doravirine ([1]; doravirine 100 mg QD with vs without islatravir 2.25 mg QD): 1.12 (0.95–1.32) | AUC(0-t) ([1]; human, plasma, oral, 100 mg): 34 µM·h | Cmax ([1]; human, plasma, oral, 100 mg): 2440 nM | Tmax ([1]; human, plasma, oral, 100 mg): 2.5 h | concentration at 24 h ([1]; human, plasma, oral, 100 mg): 773 nM | Tolerability (Safety and tolerability): generally well tolerated | Apparent terminal half-life ([2]; 6–1200 mg orally): 12 to 21 h | Time to attainment of steady state ([2]; QD dosing, 200 mg orally): approximately 5 days | Range of median Tmax previously reported [2]: 1 to 4 h | Reduction of doravirine exposure on coadministration with rifabutin ([2]; moderate CYP3A4 inducer): 50% | Reduction of doravirine exposure on coadministration with rifampin ([2]; strong CYP3A4 inducer): 88% | Tolerability ([3]; doses of up to 1,200 mg in clinical studies): generally well tolerated | Inhibition or induction of CYP enzymes (CYP enzymes; in vitro): not an inhibitor or inducer of CYP enzymes

C#C[C@]1(CO)O[C@@H](n2cnc3c(N)nc(F)nc32)C[C@@H]1O [Islatravir, 4'-Ethynyl-2-fluoro-2'-deoxyadenosine]
AUC(0-t) ([1]; human, plasma, oral, 2.25 mg): 0.254 µM·h | Cmax ([1]; human, plasma, oral, 2.25 mg): 63.5 nM | Tmax ([1]; human, plasma, oral, 2.25 mg): 0.52 h | Tolerability (Safety and tolerability): generally well tolerated | Time to steady-state plasma concentrations ([4]; oral QD dosing): ~14 days | Half-life of islatravir [4, 5]: 49 to 61 h | Time at which peak plasma concentrations were attained [4, 5]: ~ 0.5 h | Tolerability ([3]; treatment-naive people living with HIV-1, oral doses 0.5–30 mg): generally well tolerated | Metabolism by CYP enzymes (CYP enzymes): not metabolized by CYP enzymes

C#C[C@]1(COP(=O)(O)OP(=O)(O)OP(=O)(O)O)O[C@@H](n2cnc3c(N)nc(F)nc32)C[C@@H]1O [islatravir-TP]
Time at which peak intracellular islatravir-TP concentrations were attained ([4]; after islatravir administration): 6 to 24 h | Apparent terminal half-life of islatravir-TP ([4]; dosed daily to steady state): exceeded 7 days | Time to steady state of intracellular islatravir-TP ([4]; oral QD dosing of islatravir): ≤ 28 days | Intracellular half-life of islatravir-TP ([4]; single oral doses of islatravir): 118 to 171 h
